Screens (PubChem)
GASC1 inh: inhibitors of human demethylase GASC-1 KDM4C. Q9H3R0. GST-KDM4C 2-372, H3K9me3 peptide, LANCE TR-FRET. inhibition, % at 12.5 µM. 0.15% of 96,000 active. AID 720574;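 active = mean replicate inhibition above about 25%, with at least 55% of replicates also reaching it, limit read from the data, passing the limit was not always enough; inconclusive = only one of those two conditions met; inactive = neither condition met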
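System: N-terminal GST-fused human GASC-1 (KDM4C) fragment, residues 2-372 / Amount: 10 nM GST-KDM4C in enzyme reaction / Also added: H3K9me3 peptide with Fe(II)/2OG / Times: 30 min demethylation and 1 h detection at room temperature / Signal: LANCE TR-FRET / Read-out basis: Fall in 671/618 emission ratio as inhibition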
T cruzi growth-1: T. cruzi proliferation inhibition | AID 624255 | T. cruzi beta-gal in NIH3T3, GalScreen luminescence, 90 h | inhibition, % at 8.34 µM | 5.9% of 77,000 active;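 active = mean inhibition above about 93%, with at least 55% of replicates each passing it, limit read from the data, passing the limit was not always enough; inconclusive = only one of those two conditions holds; inactive = neither condition holds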
IDH1 R132H inh: IDH1 R132H (human) inhibition; IDH1 R132H reductase, diaphorase/resazurin fluorescence, 60 min; 0.18% of 70,000 active; inhibition, % at 10 µM; O75874; in the data active = inhibition above about 34%; inconclusive = no clear call, values can overlap the other calls; inactive = below about 11%;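 also: 0% = DMSO and 100% = no enzyme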
Target sequence (O75874 whole entry R132H): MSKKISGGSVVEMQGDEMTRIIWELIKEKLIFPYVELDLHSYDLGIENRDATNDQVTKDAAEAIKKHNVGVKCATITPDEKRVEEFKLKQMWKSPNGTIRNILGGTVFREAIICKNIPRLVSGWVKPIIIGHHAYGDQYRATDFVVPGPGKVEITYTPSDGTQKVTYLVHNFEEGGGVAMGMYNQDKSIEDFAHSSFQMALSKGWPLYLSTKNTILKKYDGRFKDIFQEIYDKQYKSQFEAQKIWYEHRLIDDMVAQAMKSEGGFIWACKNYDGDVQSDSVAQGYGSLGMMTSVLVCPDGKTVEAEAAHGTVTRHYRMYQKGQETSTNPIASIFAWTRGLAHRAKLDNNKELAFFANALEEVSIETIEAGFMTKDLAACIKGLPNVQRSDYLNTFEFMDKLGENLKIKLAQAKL
T cruzi growth-2: Trypanosoma cruzi proliferation inhibition; T. cruzi beta-gal in NIH3T3, GalScreen luminescence, 90 h; inhibition, % at 8.35 µM; 72% of 5,600 active; shares compounds with T cruzi growth-1;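 active = mean replicate inhibition above about 95% and at least 55% of replicates individually reaching it, limit read from the data; inconclusive = only one of the two criteria is met; inactive = neither criterion is met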
T cruzi growth-3: Trypanosoma cruzi proliferation inhibition | 21% of 5,600 active | shares compounds with T cruzi growth-1 | T. cruzi beta-gal in NIH3T3, GalScreen luminescence, 90 h | inhibition, % at 2.09 µM;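 active = mean inhibition above about 95%, with at least 55% of replicates also reaching it, limit read from the data; inconclusive = meets just one of the two conditions; inactive = meets neither condition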;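 also: plate controls were neutral control median for no effect and positive control median for full effect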
NIH3T3 tox: kills mouse NIH/3T3 fibroblasts; shares compounds with T cruzi growth-1; 14% of 5,600 active; cytotoxicity (signal decrease), % at 8.35 µM; NIH/3T3 viability, CellTiter-Glo ATP luminescence, 90 h;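 active = mean signal decrease across replicates above about 35% based on untreated-well scatter, with enough replicates individually passing, limit read from the data; inconclusive = no rule stated though some were filed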;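 also: 0% = median of neutral control wells and 100% = median of positive control wells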
NIH3T3 tox 2: NIH/3T3 (mouse) viability loss | shares compounds with T cruzi growth-1 | NIH/3T3 viability, CellTiter-Glo ATP luminescence, 90 h | inhibition, % at 24.9 µM | 56% of 5,600 active | AID 651744;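 active = mean loss of cell viability signal at or above a set limit, and enough replicates individually reaching it; inconclusive = meets only the mean limit or only the replicate share; inactive = meets neither condition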;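 also: 0% = median of neutral control wells and 100% = median of positive control wells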
* marks the source's active call; other numbers are inactive results; ? = inconclusive; / = no result given; + = active, no number; ! = a repeat was not active. This excerpt belongs to a sample that is enriched for hits.

SMILES	GASC1 inh	T cruzi growth-1	IDH1 R132H inh	T cruzi growth-2	T cruzi growth-3	NIH3T3 tox	NIH3T3 tox 2
O=C(C[C@@H]1C[C@@H]2c3cc(NC(=O)c4ccc5c(c4)OCO5)ccc3O[C@@H]2[C@H](CO)O1)NCc1ccc(Oc2ccccc2)cc1	0	-11	0	/	/	/	/
C[C@H](CO)N1C[C@H](C)[C@H](CN(C)CC2CC2)OCCCC[C@H](C)Oc2ccc(NC(=O)Nc3ccc(F)cc3)cc2C1=O	1	85	/	/	/	/	/
N#C[C@@H]1[C@@H](c2ccc(C#CC3CCCC3)cc2)[C@H](CO)N1S(=O)(=O)c1ccccc1	0	97*	/	95*	107*	21	105*
C[C@H](CO)N1C[C@H](C)[C@H](CN(C)Cc2ccccc2)Oc2cc(-c3ccccc3)ccc2S1(=O)=O	-3	113*	-1	105*	81	6	106*
C[C@@H]1CCCCO[C@H](CN(C)C)[C@@H](C)CN([C@H](C)CO)C(=O)c2cc(NC(=O)c3ccncc3)ccc2O1	-1	87	1	/	/	/	/
OC[C@@H]1[C@H](c2ccc(C#CC3(O)CCCC3)cc2)[C@H]2CN(Cc3ccncc3)CCCCN12	0	90	/	/	/	/	/
C[C@H](CO)N1C[C@H](C)[C@H](CN(C)Cc2cncnc2)Oc2cc(C3=CCCC3)ccc2S1(=O)=O	4	18	/	/	/	/	/
C[C@@H]1CCCCO[C@@H](CN(C)CC2CCCCC2)[C@H](C)CN([C@@H](C)CO)C(=O)c2cc(NC(=O)Nc3ccc(C(F)(F)F)cc3)ccc2O1	-2	?	/	85	108*	117*	104*
C[C@@H]1CN([C@@H](C)CO)C(=O)c2cc(-c3ccncc3)cnc2O[C@@H]1CN(C)C(=O)CN1CCOCC1	1	/	0	/	/	/	/
O=C(NCCn1cc(Cl)cn1)Nc1cccc(Cl)c1Cl	/	/	0	/	/	/	/
O=C(CN1CCOCC1)N1CCCCN2[C@H](CO)[C@@H](c3ccc(/C=C/c4ccccc4)cc3)[C@H]2C1	-1	10	/	/	/	/	/
C[C@H](CO)N1C[C@H](C)[C@H](CN(C)S(=O)(=O)c2ccc(Cl)cc2)OCCCC[C@H](C)Oc2ccc(NC(=O)Cc3ccccc3)cc2C1=O	-1	105*	/	100*	109*	-11	11
CN(C)CC(=O)N1CCCCN2[C@H](CO)[C@H](c3ccc(-c4cccnc4)cc3)[C@@H]2C1	-2	64	/	/	/	/	/
N#C[C@H]1[C@@H](c2ccc(C3=CCCC3)cc2)[C@H](CO)N1c1nc(-c2ccccc2)cs1	-4	/	/	/	/	/	/
CCCN1[C@@H]2c3ccc(-c4ccccc4)c(=O)n3C[C@H]1[C@H](CO)[C@H]2C(=O)N1CCCCC1	0	46	/	/	/	/	/
C[C@@H]1CN([C@H](C)CO)S(=O)(=O)c2ccc(-c3ccccc3)cc2O[C@@H]1CN(C)Cc1ccccc1	0	94	0	/	/	/	/
CCc1cnc(N2[C@@H](C#N)[C@H](c3ccc(C4=CCCCC4)cc3)[C@@H]2CO)s1	-1	88	/	/	/	/	/
CN1[C@H](C(=O)Nc2ccccc2)[C@@H](CO)[C@@H]2Cn3c(ccc(-c4ccc(F)cc4)c3=O)[C@@H]21	1	+	/	103*	11	-16	11
O=C(Nc1cccc(F)c1)N[C@@H]1CC[C@H](CCn2cc(Cc3ccccc3)nn2)O[C@H]1CO	2	15	0	/	/	/	/
C[C@H]1CN([C@@H](C)CO)S(=O)(=O)c2ccc(C#CCN(C)C)cc2O[C@@H]1CN(C)Cc1cccnc1	4	104*	7	110*	108*	8	15
C[C@H]1CCCCO[C@H](CN(C)S(=O)(=O)c2ccc(F)cc2)[C@@H](C)CN([C@@H](C)CO)C(=O)c2cc(NC(=O)NC3CCCCC3)ccc2O1	-1	41	2	/	/	/	/
C[C@H]1CCCCO[C@@H](CN(C)S(=O)(=O)c2ccc(Cl)cc2)[C@@H](C)CN([C@@H](C)CO)C(=O)c2cc(NS(=O)(=O)c3ccc(F)cc3)ccc2O1	12	102*	0	105*	110*	-4	-14
O=C(Nc1cccc(F)c1)N[C@H]1CC[C@H](CCNS(=O)(=O)c2cccc(Cl)c2)O[C@H]1CO	-2	163*	-1	103*	30	-15	-1
C[C@H](CO)N1C[C@H](C)[C@H](CN(C)Cc2ccccc2)OCCCC[C@H](C)Oc2ccc(NC(=O)Nc3cccc4ccccc34)cc2C1=O	-2	117*	-3	92	63	7	93*
COc1ccc(S(=O)(=O)N(C)C[C@H]2OCc3ccccc3-c3c(n(C)c4ccccc34)C(=O)N([C@@H](C)CO)C[C@@H]2C)cc1	-3	60	/	/	/	/	/
SMILES	GASC1 inh	T cruzi growth-1	IDH1 R132H inh	T cruzi growth-2	T cruzi growth-3	NIH3T3 tox	NIH3T3 tox 2
Cc1cc(C(=O)Nc2ccc3c(c2)C(=O)N(C)[C@@H]2CC[C@H](CC(=O)O)O[C@H]2CO3)no1	0	0	/	/	/	/	/
C[C@H]1CN([C@@H](C)CO)S(=O)(=O)c2ccc(C3=CCCC3)cc2O[C@@H]1CN(C)C(=O)C1CCCCC1	-1	105*!	/	102*!	71	-6	57*!
CCCC#Cc1ccc([C@@H]2[C@H]3CN(Cc4cccnc4)CCCCN3[C@H]2CO)cc1	0	92	/	/	/	/	/
Cn1c(=O)c2c(ncn2CC(=O)NCc2ccccc2Cl)n(C)c1=O	/	/	0	/	/	/	/
OC[C@H]1[C@@H](c2ccc(C#Cc3ccccc3F)cc2)[C@H]2CN(Cc3cncnc3)CCCCN21	1	30	/	/	/	/	/
C[C@@H]1CN([C@H](C)CO)C(=O)c2cc(NS(=O)(=O)c3ccc(Cl)cc3)ccc2O[C@@H](C)CCCCO[C@H]1CN(C)S(=O)(=O)c1ccccc1	2	/	2	/	/	/	/
COc1ccc(CN(C)C[C@H]2Oc3ccc(NS(=O)(=O)c4cn(C)cn4)cc3CC(=O)N([C@H](C)CO)C[C@H]2C)cc1	-1	5	1	/	/	/	/
COc1ccc2c3c([nH]c2c1)[C@@H](CO)N(C(=O)NC(C)C)CC31CCN(C(=O)c2ccncc2)CC1	1	/	/	/	/	/	/
Cc1cccc(-c2ccc([C@H]3[C@H]4CN(CCC(F)(F)F)CCCCN4[C@H]3CO)cc2)c1	-1	?	/	103*	116*	25	105*
COc1cccc(S(=O)(=O)N2CCCCN3[C@H](C2)[C@@H](c2ccc(-c4cccnc4)cc2)[C@@H]3CO)c1	-3	114*	/	112*	84	23	51*
CN1c2ccc(C#Cc3cccnc3)cc2[C@H]2[C@H](CCN2S(=O)(=O)c2ccc(F)cc2)[C@H]1CO	0	97*	/	102*	111*	37*	42*
